Measurements from different studies.
Lines come from different studies, so protocols differ.
Target: Tyrosine-protein kinase TXK (TXK, Homo sapiens, UniProt P42681)
One construct used (P42681 1-527): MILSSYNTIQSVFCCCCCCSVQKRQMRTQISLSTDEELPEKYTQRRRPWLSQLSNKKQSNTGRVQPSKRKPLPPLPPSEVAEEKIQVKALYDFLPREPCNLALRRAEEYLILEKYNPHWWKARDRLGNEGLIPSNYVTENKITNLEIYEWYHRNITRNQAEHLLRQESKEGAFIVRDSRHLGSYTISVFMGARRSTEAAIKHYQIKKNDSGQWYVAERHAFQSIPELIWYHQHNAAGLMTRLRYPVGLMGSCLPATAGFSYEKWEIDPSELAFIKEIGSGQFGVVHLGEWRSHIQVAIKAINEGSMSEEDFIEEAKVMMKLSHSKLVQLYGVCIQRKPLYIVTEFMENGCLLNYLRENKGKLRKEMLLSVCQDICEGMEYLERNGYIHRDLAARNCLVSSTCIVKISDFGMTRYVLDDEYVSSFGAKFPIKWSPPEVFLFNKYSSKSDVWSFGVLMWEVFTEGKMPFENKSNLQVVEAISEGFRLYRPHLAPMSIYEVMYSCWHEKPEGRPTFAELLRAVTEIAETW

O=C1NC(=O)c2cc(Nc3ccc(F)cc3)c(Nc3ccc(F)cc3)cc21 — remaining signal (cell-free assay; 0.5 µM): 84.1%
COc1cc(-c2cn(C3CCc4ccccc4N(CC(F)(F)F)C3=O)nn2)ccc1-n1ccc(C)n1 (stereo not shown) — remaining binding (binding; competition with immobilised ligand; 1 µM): 84%
CC(C)(O)[C@H]1CC[C@H](Nc2ccc3ncc(-c4cccc(C(F)(F)F)c4)n3n2)CC1 — remaining activity (enzyme activity; inhibitor; 1 µM): 62.6%
O=C(NS(=O)(=O)c1ccc(NCC2CCOCC2)c([N+](=O)[O-])c1)c1ccc(N2CCN(Cc3ccc(C(F)(F)F)cc3-c3ccc(Cl)cc3)CC2)cc1Oc1cnc2[nH]ccc2c1 — remaining binding (cell-free assay; competition with immobilised ligand; 1 µM): 94%
Cc1cnc(NC2CCOCC2)nc1-n1cnc(C(=O)NC(CN)c2cc(F)cc(Cl)c2)c1 (stereo not shown) — remaining activity (enzyme activity; inhibitor; radiometric; 1 µM): 102%
CS(=O)(=O)CCNCc1ccc(-c2ccc3ncnc(Nc4ccc(OCc5cccc(F)c5)c(Cl)c4)c3c2)o1 — remaining signal (cell-free assay; 0.5 µM): 110%
COc1cc(Cl)c(C(=O)N[C@@H](CN[C@H]2CC[C@@H](N)CC2)Cc2ccc(C#N)cc2)cc1-c1ccc(CN[C@H](C)c2ccc(C)cc2)o1 — remaining activity (enzyme activity; inhibitor; 1 µM): 88%
CCN(CC)c1ccc(C2=NNC(=O)CC2C)cc1[N+](=O)[O-] (stereo not shown) — remaining activity (enzyme activity; inhibitor; 10 µM): 84%
Nc1ncnc2occ(-c3ccc(NC(=O)Nc4cc(C(F)(F)F)ccc4F)cc3)c12 — remaining activity (enzyme activity; inhibitor; 20 µM): 14%
CCCCN(CCCC)C(=O)CN1C[C@@H](c2cc(OC)c3c(c2)OCO3)[C@H](C(=O)O)[C@H]1CC(C)(C)CCC — remaining binding (cell-free assay; competition with immobilised ligand; 1 µM): 100%
N#CCCc1ccc2c(c1)-c1[nH]c3ccc([N+](=O)[O-])cc3c1CC(=O)N2 — remaining signal (cell-free assay; 0.5 µM): 67.6%
CC(C)(C)c1nc(-c2cccc(NS(=O)(=O)c3c(F)cccc3F)c2F)c(-c2ccnc(N)n2)s1 — remaining activity (enzyme activity; inhibitor; radiometric; 1 µM): 88%
Cc1ccc(C(=O)NCc2ccsc2)cc1C#Cc1cn(C(C)C)c2ncnc(N)c12 — activity vs control (enzyme activity; inhibitor; 1 µM): 36%
Cc1sc(C(=O)NC2COC2)cc1-n1cc(NC(=O)Nc2c(F)cccc2Cl)cn1 — remaining activity (enzyme activity; inhibitor; 10 µM): 76.7%
Cc1c(NC(=O)c2cc(C(N)=O)nc3cc(F)ccc23)c(C(F)(F)F)nn1Cc1ccc(C#N)cc1 — remaining binding (binding; competition with immobilised ligand; 1 µM): 99%
c1nc2c(Nc3ccc4c(c3)OCCO4)nc(Nc3ccc4c(c3)OCCO4)nc2[nH]1 — activity vs control (enzyme activity; inhibitor; 10 µM): 8%
O=C(NCc1ncc(C(F)(F)F)cc1Cl)c1ccc2c(c1)C1(CCS(=O)(=O)CC1)[C@@H](C1CC1)N2S(=O)(=O)c1ccc(F)cc1 — remaining binding (binding; competition with immobilised ligand; 1 µM): 83%
COc1cc2ncnc(Nc3ccc(Oc4ccccc4)cc3C)c2cc1OC — inhibition (enzyme activity; inhibitor; 1 µM): 16%
Cc1ccc(C(=O)Nc2ccc(CN3CCN(C)CC3)c(C(F)(F)F)c2)cc1C#Cc1cnc2cccnn12 — remaining activity (enzyme activity; inhibitor; 23.5 nM): 25%
